Experimental findings from ChEMBL document CHEMBL1687758, “Azithromycin alters macrophage phenotype and pulmonary compartmentalization during lung infection with Pseudomonas” (2010) are described below.

Calls of active or inactive are those of the source. The rule behind the calls is not given here.

Assay [1] relates to Mus musculus. Nature of the assay: Immunomodulatory activity in Pseudomonas aeruginosa M57-15 infected C57BL/6 mouse lung assessed as increase of MHC2 expression in CD11b+ Gr1+ cells in lung digest at 0.16 g/kg, po measured after 7 days by flow cytometry. The assay is classed as functional, organism-based. Put shortly:
(§1)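 Oral gavage of 0.16 g/kg daily (2% methylcellulose vehicle) began 4 days before intratracheal bead infection (1 × 105 to 2 × 10^5 CFU). On days 3, 7 and 14, cells were taken from lavage (0.3 mM EDTA buffer) and from collagenase/DNase lung digest (1 h, 37°C). Cells were stained for CD11b, CD11c, Gr-1, CD4, CD80, MHC-II and MR, with more than 50,000 events acquired. Counts were gated percent × manual cell count.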

Assay [2] has as its system Pseudomonas aeruginosa. The assay is described as follows: Antibacterial activity against Pseudomonas aeruginosa M57-15 infected in C57BL/6 mouse assessed as increase of host survival time at 0.16 g/kg, po measured up to 14 days. The class given is functional, organism-based. Put shortly:
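For survival, mice received 1.3 × 10^6 CFU (1× LD50) intratracheally in agarose beads under isoflurane. Daily oral gavage of 0.16 g/kg in 2% methylcellulose, or vehicle, began 4 days before infection. Survival curves were compared by log-rank.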

In assay [3] the test system is Pseudomonas aeruginosa. The assay is described as follows: Antibacterial activity against Pseudomonas aeruginosa M57-15 infected in C57BL/6 mouse assessed as effect on bacterial burden at 0.16 g/kg, po measured up to 14 days. The assay is classed as functional, organism-based. Summed up: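 Mice got 0.16 g/kg in 2% methylcellulose by daily oral gavage, starting 4 days before infection, or vehicle. Infection was intratracheal with bead-embedded bacteria, 1 × 105 to 2 × 10^5 CFU (about LD10). On days 0, 3, 7 and 14, aliquots of lung lavage and digest were plated on Pseudomonas selection agar and CFU counted manually after overnight growth.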

Assay [4] concerns Mus musculus. The assay is described as follows: Immunomodulatory activity in Pseudomonas aeruginosa M57-15 infected C57BL/6 mouse lung assessed as increase of total cells in lung digest at 0.16 g/kg, po measured after 14 days by flow cytometry. The assay is classed as functional, organism-based. Summed up: as §1
Assay [5] has as its system Mus musculus. The assay is described as follows: Immunomodulatory activity in Pseudomonas aeruginosa M57-15 infected C57BL/6 mouse lung assessed as increase of CD4+ T cell in lung lavage fluid at 0.16 g/kg, po measured after 7 to 14 days by flow cytometry. The class given is functional, organism-based. Summed up: as §1
(In general: In flow cytometry, cells or beads pass a laser one at a time.)

In assay [6] the test system is Mus musculus. The assay is described as follows: Immunomodulatory activity in Pseudomonas aeruginosa M57-15 infected C57BL/6 mouse lung assessed as increase of CD4+ T cell in alveolar space at 0.16 g/kg, po measured after 7 days by flow cytometry. The assay is classed as functional, organism-based. Summed up: as §1
Assay [7] relates to Mus musculus. Nature of the assay: Immunomodulatory activity in Pseudomonas aeruginosa M57-15 infected C57BL/6 mouse lung assessed as CD11b+c- cell expression level in lung digest at 0.16 g/kg, po measured after 3 days by flow cytometry (reference value: 25.42 +/- 10.57 %). The assay is classed as functional. Summed up: as §1
Assay [8] relates to Mus musculus. The assay is described as follows: Immunomodulatory activity in Pseudomonas aeruginosa M57-15 infected C57BL/6 mouse lung assessed as CD11b-c+ cell expression level in lung digest at 0.16 g/kg, po measured after 14 days by flow cytometry (reference value: 23.93 +/- 4.10 %). The class given is functional. Summed up: as §1
For assay [9], the system named is Mus musculus. Nature of the assay: Immunomodulatory activity in Pseudomonas aeruginosa M57-15 infected C57BL/6 mouse lung assessed as CD11b+c- cell expression level in lung lavage fluid at 0.16 g/kg, po measured after 3 days by flow cytometry (reference value: 1.20 +/- 0.41 %). The class given is functional. Summed up: as §1
Assay [10] deals with Mus musculus. The assay is described as follows: Immunomodulatory activity in Pseudomonas aeruginosa M57-15 infected C57BL/6 mouse lung assessed as CD11b+c- cell expression level in lung lavage fluid at 0.16 g/kg, po measured after 7 days by flow cytometry (reference value: 1.13 +/- 0.30 %). The class given is functional. Summed up: as §1
In assay [11] the test system is Mus musculus. The assay is described as follows: Immunomodulatory activity in Pseudomonas aeruginosa M57-15 infected C57BL/6 mouse lung assessed as CD11b+c- cell expression level in lung lavage fluid at 0.16 g/kg, po measured after 14 days by flow cytometry (reference value: 1.15 +/- 0.62 %). The assay is classed as functional. Summed up:
as §1

Assay [12] relates to Mus musculus. Nature of the assay: Immunomodulatory activity in Pseudomonas aeruginosa M57-15 infected C57BL/6 mouse lung assessed as CD11b+c+ cell expression level in lung lavage fluid at 0.16 g/kg, po measured after 3 days by flow cytometry (reference value: 2.38 +/- 0.75 %). The assay is classed as functional. Put shortly:
as §1

The test system of assay [13] is Mus musculus. Nature of the assay: Immunomodulatory activity in Pseudomonas aeruginosa M57-15 infected C57BL/6 mouse lung assessed as CD11b+c+ cell expression level in lung lavage fluid at 0.16 g/kg, po measured after 7 days by flow cytometry (reference value: 1.51 +/- 1.53 %). The class given is functional. Put shortly: as §1
Assay [14] relates to Mus musculus. Nature of the assay: Immunomodulatory activity in Pseudomonas aeruginosa M57-15 infected C57BL/6 mouse lung assessed as CD11b-c+ cell expression level in lung lavage fluid at 0.16 g/kg, po measured after 7 days by flow cytometry (reference value: 72.59 +/- 16.30 %). The class given is functional. Put shortly:
as §1

In assay [15] the test system is Mus musculus. The assay is described as follows: Immunomodulatory activity in Pseudomonas aeruginosa M57-15 infected C57BL/6 mouse lung assessed as CD11b-c+ cell expression level in lung lavage fluid at 0.16 g/kg, po measured after 14 days by flow cytometry (reference value: 72.38 +/- 13.69 %). The class given is functional. Summed up: as §1
For assay [16], the system named is Mus musculus. The assay is described as follows: Immunomodulatory activity in Pseudomonas aeruginosa M57-15 infected C57BL/6 mouse lung assessed as increase of MHC2 expression in CD11b+ Gr1+ cells in alveolar space at 0.16 g/kg, po measured after 7 days by flow cytometry. The assay is classed as functional, organism-based. Summed up: as §1
The subject of assay [17] is Mus musculus. Nature of the assay: Immunomodulatory activity in Pseudomonas aeruginosa M57-15 infected C57BL/6 mouse lung assessed as increase of CD80 expression in CD11b+ Gr1+ cells in alveolar space at 0.16 g/kg, po measured after 7 days by flow cytometry. The assay is classed as functional, organism-based. Put shortly: as §1
Assay [18] deals with Mus musculus. Nature of the assay: Immunomodulatory activity in Pseudomonas aeruginosa M57-15 infected C57BL/6 mouse lung assessed as decrease of IL-10 production in CD11b+ cells in lung digest at 0.16 g/kg, po measured after 7 days by flow cytometry. The assay is classed as functional, organism-based. Summed up: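 Lung digest cells (2 × 106) were stimulated for 4 h with 50 ng/ml PMA and 500 ng/ml ionomycin plus 10 μg/ml brefeldin A. They were surface-stained for CD11b/CD11c, fixed in 4% formalin, permeabilized with 0.05% saponin, Fc-blocked, and stained for intracellular TNF-α and IL-10 for flow cytometry. Mice were dosed at 0.16 g/kg by daily oral gavage from 4 days before infection.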

Assay [19] has as its system Mus musculus. Nature of the assay: Immunomodulatory activity in Pseudomonas aeruginosa M57-15 infected C57BL/6 mouse lung assessed as decrease of IL-10 production in CD11b+ cells in lung lavage fluid at 0.16 g/kg, po measured after 7 days by flow cytometry. The class given is functional, organism-based. Put shortly:
(§2)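 The first 1-ml lavage wash was frozen at −80°C. Samples diluted 5-fold were incubated 3 h at room temperature with capture beads for a cytometric bead array (IL-12p70, CCL2, TNF-α, IL-10, IFN-γ, IL-6) plus a PE-conjugated detection antibody. Fluorescence was read by flow cytometry against standard curves. Mice had daily oral 0.16 g/kg from 4 days before intratracheal infection.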

Assay [20] relates to Mus musculus. The assay is described as follows: Immunomodulatory activity in Pseudomonas aeruginosa M57-15 infected C57BL/6 mouse lung assessed as decrease of IL-12p70 production in CD11b+ cells in lung lavage fluid at 0.16 g/kg, po measured after 7 days by flow cytometry. The class given is functional, organism-based. Put shortly: as §2

Regarding `CC[C@H]1OC(=O)[C@H](C)[C@@H](O[C@H]2C[C@@](C)(OC)[C@@H](O)[C@H](C)O2)[C@H](C)[C@@H](O[C@@H]2O[C@H](C)C[C@H](N(C)C)[C@H]2O)[C@](C)(O)C[C@@H](C)CN(C)[C@H](C)[C@@H](O)[C@]1(C)O` [AZITHROMYCIN], the outcome in the assay on Mus musculus [1], in the assay on Mus musculus [4], in the assay with Mus musculus [5], in the assay with Mus musculus [6], with Mus musculus [16] and in the assay with Mus musculus [17] was Active. In addition, the outcome with Pseudomonas aeruginosa [2], in the assay on Pseudomonas aeruginosa [3], with Mus musculus [18], with Mus musculus [19] and with Mus musculus [20] was inactive. The Activity in the assay with Mus musculus [7] was 14.42%; in the assay with Mus musculus [8] it was 18.18%; with Mus musculus [9], 0.42%; with Mus musculus [10], 13.3%; in the assay on Mus musculus [11] it was 2.24%; in the assay on Mus musculus [12] it was 2.37%. For the same compound, the Activity in the assay on Mus musculus [13] was found to be 21.67%; in the assay on Mus musculus [14], 38.47%; with Mus musculus [15], 46.16%.
